In brackets after ≈: the same amount, converted by molar mass. Activity calls are given as the source filed them. The calls are words filed in the database; no cut-off is given here.
What was measured:
Danio rerio = species on record: Danio rerio; assay: Inhibition of fin regeneration in zebrafish; type: functional
[1] = Half life in mouse hepatocytes; type: ADME, cell-based, Liver, Hepatocyte
Outline: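 Cryopreserved murine CD1 hepatocytes (10^5 cells) incubated with 2 μM compound; reactions stopped at set time points with methanol; saline or buffer incubations served as controls.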

[2] = Half life in mouse liver S9 fraction; type: ADME, subcellular
[3] = Half life in mouse blood; type: ADME, tissue-based
Outline: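 Compound at 2 μM incubated in whole blood from C57BL/6 mice; incubation stopped at set time points by adding methanol; saline or buffer incubations run as controls.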

SMILES: O=C(Nc1ccc(F)cc1F)c1ccc(N2C(=O)[C@@H]3[C@H](C2=O)[C@@H]2C=C[C@H]3C2)cc1
- inhibition (Danio rerio): Active

SMILES: COc1ccccc1NC(=O)c1ccc(N2C(=O)[C@@H]3[C@H](C2=O)[C@@H]2C=C[C@H]3C2)cc1
- half-life [1]: 10 min

SMILES: O=C(Nc1ccc(F)cc1)c1ccc(N2C(=O)[C@@H]3[C@H](C2=O)[C@@H]2C=C[C@H]3C2)cc1
- half-life [1]: 60 min

SMILES: O=C(Nc1cccc2cccnc12)c1ccc(N2C(=O)[C@@H]3[C@H](C2=O)[C@@H]2C=C[C@H]3C2)cc1
- MIC (Danio rerio): 0.5 µM (≈ 0.205 µg/mL)
- half-life [2]: 20 min
- half-life [1]: 20 min
- half-life [3]: 60 min

From ChEMBL document CHEMBL1151915, “Structure-activity relationship studies of small-molecule inhibitors of Wnt response” (Bioorg Med Chem Lett, 2009)
